Results from ChEMBL document CHEMBL1153575, “Synthesis and in vitro anticancer activity of 2,4-azolidinedione-acetic acids derivatives” (2009).

Experiments:
Type in all cases: functional
[1] = Cytotoxicity against human IGROV cells assessed as cell growth at 10 uM after 48 hrs by sulforhodamine B assay; settings: read-out: Activity
In short: (§1)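 Single-dose primary screen at 10^-5 M (final) across a panel of about 60 human tumour cell lines. Cells were inoculated and preincubated 24–48 h, then the compound was added once and incubated a further 48 h. Protein was stained with sulforhodamine B and read spectrophotometrically. Percent growth is given relative to untreated control cells.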

[2] = test system: ACHN; assay: Cytotoxicity against human ACHN cells assessed as cell growth at 10 uM after 48 hrs by sulforhodamine B assay; settings: read-out: Activity; in short: as §1
[3] = test system: UO-31; assay: Cytotoxicity against human UO31 cells assessed as cell growth at 10 uM after 48 hrs by sulforhodamine B assay; settings: UO-31, 48 h, read-out: Activity; in short: as §1
[4] = test system: TK-10; assay: Cytotoxicity against human TK10 cells assessed as cell growth at 10 uM after 48 hrs by sulforhodamine B assay; settings: TK-10, 48 h, read-out: Activity; in short: as §1
[5] = test system: OVCAR-5; assay: Cytotoxicity against human OVCAR5 cells assessed as cell growth at 10 uM after 48 hrs by sulforhodamine B assay; settings: OVCAR-5, 48 h, read-out: Activity; in short: as §1
[6] = test system: CAKI-1; assay: Cytotoxicity against human Caki1 cells assessed as cell growth at 10 uM after 48 hrs by sulforhodamine B assay; settings: CAKI-1, 48 h, read-out: Activity; in short: as §1
[7] = test system: MDA-MB-231; assay: Growth inhibition of human MDA-MB-231 cells after 48 hrs by sulforhodamine B assay; settings: MDA-MB-231, 48 h; for TGI: read-out: pTGI (converted)
In short: (§2)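 Five-concentration assay in about 60 human tumour lines, using 10-fold dilutions from 10^-4 to 10^-8 M with 48 h continuous exposure and an SRB protein endpoint. Percent growth at each level comes from time-zero, untreated-control and treated absorbances. GI50 is 50% lower net protein increase than control. Values beyond the tested range are given as greater or less than the extreme concentration.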

[8] = test system: SNB-; assay: Growth inhibition of human SNB cells after 48 hrs by sulforhodamine B assay; in short: as §2
[9] = test system: SR; assay: Growth inhibition of human SR cells after 48 hrs by sulforhodamine B assay; settings: for TGI: read-out: pTGI (converted); in short: as §2
[10] = test system: PC-3; assay: Growth inhibition of human PC3 cells after 48 hrs by sulforhodamine B assay; settings: PC-3, 48 h; in short: as §2
[11] = test system: MOLT-4; assay: Growth inhibition of human MOLT4 cells after 48 hrs by sulforhodamine B assay; settings: MOLT-4, 48 h; in short: as §2
[12] = test system: LOX IMVI; assay: Growth inhibition of human LOXIMVI cells after 48 hrs by sulforhodamine B assay; in short: as §2
[13] = test system: HOP-92; assay: Growth inhibition of human HOP92 cells after 48 hrs by sulforhodamine B assay; settings: HOP-92, 48 h; in short: as §2
[14] = test system: HL-60(TB); assay: Growth inhibition of human HL-60(TB) cells after 48 hrs by sulforhodamine B assay; settings: HL-60, 48 h
In short: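 Cells inoculated and preincubated 24–48 h in microtiter plates, then exposed continuously for 48 h to five 10-fold dilutions from 10^-4 to 10^-8 M. End point by sulforhodamine B protein staining, read spectrophotometrically against untreated controls and time-zero absorbance. Percent growth computed per concentration; GI50 taken where [(Ti−Tz)/(C−Tz)]×100 = 50, expressed as log molar value.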

[15] = test system: OVCAR-4; assay: Growth inhibition of human OVCAR4 cells after 48 hrs by sulforhodamine B assay; settings: OVCAR-4, 48 h; in short: as §2
[16] = test system: CCRF-CEM; assay: Growth inhibition of human CCRF-CEM cells after 48 hrs by sulforhodamine B assay; in short: as §2
[17] = test system: U-251; assay: Growth inhibition of human U251 cells after 48 hrs by sulforhodamine B assay; settings: U-251, 48 h; in short: as §2
[18] = test system: RPMI-8226; assay: Growth inhibition of human RPMI8226 cells after 48 hrs by sulforhodamine B assay; settings: RPMI-8226, 48 h; in short: as §2
[19] = test system: SK-OV-3; assay: Growth inhibition of human SKOV3 cells after 48 hrs by sulforhodamine B assay; settings: SK-OV-3, 48 h; in short: as §2
[20] = test system: HOP-62; assay: Growth inhibition of human HOP62 cells after 48 hrs by sulforhodamine B assay; settings: HOP-62, 48 h; in short: as §2
[21] = Growth inhibition of human Hs 578T cells after 48 hrs by sulforhodamine B assay; settings: for CC50: read-out: pLC50 (the source's name) (converted); for TGI: read-out: pTGI (converted); in short: as §2
[22] = test system: SF-268; assay: Growth inhibition of human SF268 cells after 48 hrs by sulforhodamine B assay; settings: SF-268, 48 h; in short: as §2
[23] = test system: TK-10; assay: Growth inhibition of human TK10 cells after 48 hrs by sulforhodamine B assay; settings: TK-10, 48 h; in short: as §2
[24] = test system: SN12C; assay: Growth inhibition of human SN12C cells after 48 hrs by sulforhodamine B assay; in short: as §2
[25] = test system: NCI-H226; assay: Growth inhibition of human NCI-H226 cells after 48 hrs by sulforhodamine B assay; settings: NCI-H226, 48 h; in short: as §2
[26] = test system: SF-539; assay: Growth inhibition of human SF539 cells after 48 hrs by sulforhodamine B assay; settings: SF-539, 48 h; in short: as §2
[27] = test system: RPMI-8226; assay: Cytotoxicity against human RPMI8226 cells assessed as cell growth at 10 uM after 48 hrs by sulforhodamine B assay; settings: RPMI-8226, 48 h, read-out: Activity; in short: as §1
[28] = test system: SR; assay: Cytotoxicity against human SR cells assessed as cell growth at 10 uM after 48 hrs by sulforhodamine B assay; settings: read-out: Activity; in short: as §1
[29] = test system: HCT-116; assay: Cytotoxicity against human HCT116 cells assessed as cell growth at 10 uM after 48 hrs by sulforhodamine B assay; settings: HCT-116, 48 h, read-out: Activity; in short: as §1
[30] = test system: NCI-H23; assay: Growth inhibition of human NCI-H23 cells after 48 hrs by sulforhodamine B assay; settings: NCI-H23, 48 h; in short: as §2
[31] = test system: A498; assay: Growth inhibition of human A498 cells after 48 hrs by sulforhodamine B assay; settings: A498, 48 h; in short: as §2
[32] = test system: SF-268; assay: Cytotoxicity against human SF268 cells assessed as cell growth at 100 uM after 48 hrs by sulforhodamine B assay; settings: SF-268, 48 h, read-out: Activity
In short: (§3)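 Primary one-dose screen on a three-line panel (MCF7 breast, NCI-H460 lung, SF-268 CNS) at 10^-4 M. Cells were preincubated 24–48 h before a single addition of the agent, followed by 48 h incubation. Endpoint was SRB protein staining, reported as percent growth versus untreated controls.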

[33] = test system: MCF7; assay: Cytotoxicity against human MCF7 cells assessed as cell growth at 100 uM after 48 hrs by sulforhodamine B assay; settings: MCF7, 48 h, read-out: Activity; in short: as §3
[34] = test system: NCI-H460; assay: Cytotoxicity against human NCI-H460 cells assessed as cell growth at 100 uM after 48 hrs by sulforhodamine B assay; settings: NCI-H460, 48 h, read-out: Activity; in short: as §3
[35] = read-out: pLC50 (the source's name) (converted)

## O=C(CN1C(=O)N/C(=C\c2ccccc2)C1=O)Nc1ccc(Cl)cc1
[1]
  growth at 10 µM: -3.51%
[2]
  growth at 10 µM: 1.51%
[3]
  growth at 10 µM: -83.1%

## O=C(CN1C(=O)S/C(=C\C=C\c2ccccc2)C1=O)Nc1ccccc1C(F)(F)F
[4]
  growth at 10 µM: 62.5%

## COc1ccc(/C=C2\NC(=O)N(CC(=O)Nc3nccs3)C2=O)cc1
[5]
  growth at 10 µM: 76.5%

## NS(=O)(=O)c1ccc(NC(=O)CC2SC(=O)NC2=O)cc1 (stereo not given)
[6]
  growth at 10 µM: 54.2%

## NS(=O)(=O)c1ccc(NC(=O)CN2C(=O)CNC2=O)cc1
[3]
  growth at 10 µM: 26%

## O=C(CN1C(=O)N/C(=C\c2ccc(Cl)cc2)C1=O)Nc1ccc(Cl)cc1
[7]
  GI50: 16.2 µM
  LC50: > 100 µM
  TGI: 42.7 µM
[8]
  GI50: 13.2 µM
[8]; [35]
  CC50: > 100 µM
[8]; read-out: pTGI (converted)
  TGI: 36.3 µM
[9]
  GI50: 7.08 µM
  LC50: > 100 µM
  TGI: 67.6 µM
[10]
  GI50: 18.6 µM
[10]; [35]
  CC50: > 100 µM
[10]; read-out: pTGI (converted)
  TGI: 46.8 µM
[11]
  GI50: 11 µM
[11]; [35]
  CC50: 72.4 µM
[11]; read-out: pTGI (converted)
  TGI: 28.2 µM
[12]
  GI50: 15.5 µM
[12]; [35]
  CC50: 66.1 µM
[12]; read-out: pTGI (converted)
  TGI: 32.4 µM
[13]
  GI50: 17.4 µM
  LC50: > 100 µM
[13]; read-out: pTGI (converted)
  TGI: 50.1 µM
[14]
  GI50: 19.5 µM
[14]; [35]
  CC50: > 100 µM
[14]; read-out: pTGI (converted)
  TGI: 46.8 µM
[15]
  GI50: 13.2 µM
[15]; [35]
  CC50: > 100 µM
[15]; read-out: pTGI (converted)
  TGI: 64.6 µM
[16]
  GI50: 14.8 µM
  LC50: 67.6 µM
[16]; read-out: pTGI (converted)
  TGI: 31.6 µM
[17]
  GI50: 14.8 µM
  LC50: 60.3 µM
[17]; read-out: pTGI (converted)
  TGI: 29.5 µM
[18]
  GI50: 20.9 µM
  LC50: > 100 µM
[18]; read-out: pTGI (converted)
  TGI: 67.6 µM
[19]
  GI50: 19.5 µM
  LC50: > 100 µM
[19]; read-out: pTGI (converted)
  TGI: 51.3 µM
[20]
  GI50: 15.1 µM
  LC50: > 100 µM
[20]; read-out: pTGI (converted)
  TGI: 43.7 µM
[21]
  GI50: 10.7 µM
  CC50: > 100 µM
  TGI: 38 µM
[22]
  GI50: 10.5 µM
[22]; [35]
  CC50: 85.1 µM
[22]; read-out: pTGI (converted)
  TGI: 29.5 µM
[23]
  GI50: 17 µM
[23]; [35]
  CC50: > 100 µM
[23]; read-out: pTGI (converted)
  TGI: 42.7 µM
[24]
  GI50: 17 µM
  LC50: > 100 µM
[24]; read-out: pTGI (converted)
  TGI: 47.9 µM
[25]
  GI50: 15.8 µM
[25]; [35]
  CC50: > 100 µM
[25]; read-out: pTGI (converted)
  TGI: 44.7 µM
[26]
  GI50: 16.6 µM
[26]; [35]
  CC50: 89.1 µM
[26]; read-out: pTGI (converted)
  TGI: 38.9 µM

## O=C(CN1C(=O)N/C(=C\C=C\c2ccccc2)C1=O)Nc1ccccc1C(F)(F)F
[27]
  growth at 10 µM: 26.6%

## NS(=O)(=O)c1ccc(NC(=O)CC2NC(=O)NC2=O)cc1 (stereo not given)
[28]
  growth at 10 µM: 68.3%

## CN(C)c1ccc(/C=C2\SC(=O)N(CC(=O)Nc3ccccc3C(F)(F)F)C2=O)cc1
[28]
  growth at 10 µM: 45.8%

## CN(C)c1ccc(/C=C2\NC(=O)N(CC(=O)Nc3ccccc3C(F)(F)F)C2=O)cc1
[29]
  growth at 10 µM: 31%

## O=C(CN1C(=O)S/C(=C\c2ccc(Cl)cc2)C1=O)Nc1ccccc1C(F)(F)F
[3]
  growth at 10 µM: 75.8%

## O=C(CN1C(=O)N/C(=C\C=C\c2ccccc2)C1=O)Nc1ccc(Cl)cc1
[7]
  GI50: 26.3 µM
  LC50: > 100 µM
  TGI: > 100 µM
[9]
  GI50: 33.9 µM
  LC50: > 100 µM
  TGI: > 100 µM
[30]
  GI50: 31.6 µM
  LC50: > 100 µM
[30]; read-out: pTGI (converted)
  TGI: > 100 µM
[31]
  GI50: 17.8 µM
[31]; [35]
  CC50: 77.6 µM
[31]; read-out: pTGI (converted)
  TGI: 37.2 µM
[32]
  growth at 100 µM: 39%
[33]
  growth at 100 µM: 7%
[21]
  GI50: 21.9 µM
  CC50: > 100 µM
  TGI: 52.5 µM
[34]
  growth at 100 µM: 17%
